Source: ChEMBL document CHEMBL4038309, “Design and Synthesis of Chlorinated and Fluorinated 7-Azaindenoisoquinolines as Potent Cytotoxic Anticancer Agents That Inhibit Topoisomerase I” (J Med Chem, 2017)
Activity calls are given as the source filed them. No cut-off for these calls is given here.

Assays:
HOP-62 = experiment: Antiproliferative activity against human HOP62 cells assessed as growth inhibition; format: functional
Summary of the method: (§1)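 NCI-60 screen: single-dose pre-screen at 10 μM, then five concentrations from 0.01 to 100 μM. Values beyond the tested range are recorded as 0.01 or 100 μM.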

HCT-116 = experiment: Antiproliferative activity against human HCT116 cells assessed as growth inhibition; format: functional; summary of the method: as §1
SF-539 = experiment: Antiproliferative activity against human SF539 cells assessed as growth inhibition; format: functional; summary of the method: as §1
UACC-62 = experiment: Antiproliferative activity against human UACC62 cells assessed as growth inhibition; format: functional; summary of the method: as §1
OVCAR-3 = experiment: Antiproliferative activity against human OVCAR3 cells assessed as growth inhibition; format: functional; summary of the method: as §1
DU-145 = experiment: Antiproliferative activity against human DU145 cells assessed as growth inhibition; format: functional; summary of the method: as §1
MCF7 = experiment: Antiproliferative activity against human MCF7 cells assessed as growth inhibition; format: functional; summary of the method: as §1
[1] = molecular target: T1, DNA topoisomerase 1 (Homo sapiens) (UniProt P11387); experiment: Inhibition of recombinant Top1 (unknown origin) assessed as Top 1 mediated DNA cleavage using 3'-[32P]-labeled 117 bp DNA as substrate at 0.1 to 100 uM after 20 mins by PAGE analysis
T1 sequence (whole entry): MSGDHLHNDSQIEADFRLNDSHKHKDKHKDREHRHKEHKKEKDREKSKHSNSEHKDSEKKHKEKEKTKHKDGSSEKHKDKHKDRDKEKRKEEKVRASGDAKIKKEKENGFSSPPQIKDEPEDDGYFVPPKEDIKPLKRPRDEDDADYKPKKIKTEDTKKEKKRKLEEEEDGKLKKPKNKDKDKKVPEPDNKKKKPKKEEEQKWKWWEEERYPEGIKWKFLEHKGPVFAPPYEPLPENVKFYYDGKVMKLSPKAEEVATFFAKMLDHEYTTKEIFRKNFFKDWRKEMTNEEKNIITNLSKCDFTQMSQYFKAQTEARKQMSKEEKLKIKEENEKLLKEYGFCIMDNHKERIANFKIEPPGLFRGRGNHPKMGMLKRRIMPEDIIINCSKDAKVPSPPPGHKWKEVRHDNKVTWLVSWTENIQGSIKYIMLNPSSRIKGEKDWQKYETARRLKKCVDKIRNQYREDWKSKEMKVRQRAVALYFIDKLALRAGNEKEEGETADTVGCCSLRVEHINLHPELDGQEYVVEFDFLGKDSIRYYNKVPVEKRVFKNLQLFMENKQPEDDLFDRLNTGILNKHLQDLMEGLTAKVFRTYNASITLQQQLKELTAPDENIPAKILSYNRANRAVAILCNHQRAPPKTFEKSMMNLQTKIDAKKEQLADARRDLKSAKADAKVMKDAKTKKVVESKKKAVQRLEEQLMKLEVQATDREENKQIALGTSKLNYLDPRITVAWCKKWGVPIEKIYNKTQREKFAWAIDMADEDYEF
Summary of the method: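 About 2 nM 3'-[32P]-labeled DNA with recombinant Top1 in 10 mM Tris-HCl pH 7.5, 50 mM KCl, 5 mM MgCl2, 0.1 mM EDTA, 15 μg/mL BSA, 25 °C, 20 min. Compound at 0.1, 1, 10 and 100 μM. Stopped with 0.5% SDS and formamide dye, then run on 20% denaturing PAGE with phosphorimaging.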

[2] = Toxicity in zebrafish embryo assessed as survival at 1 uM preincubated for 1 hr measured after 24 hrs (reference value: 86.2 +/- 8.5%); set-up: species or system Danio rerio; conditions: zebrafish embryos
[3] = Toxicity in zebrafish embryo assessed as survival at 1 uM preincubated for 1 hr measured after 48 hrs (reference value: 84.4 +/- 8.5%); set-up: species or system Danio rerio; conditions: zebrafish embryos
[4] = Toxicity in zebrafish embryo assessed as survival at 1 uM preincubated for 1 hr measured after 72 hrs (reference value: 82.5 +/- 8.4%); set-up: species or system Danio rerio; conditions: zebrafish embryos
[5] = Toxicity in zebrafish embryo assessed as survival at 1 uM preincubated for 1 hr measured after 96 hrs (reference value: 82.5 +/- 8.4%); set-up: species or system Danio rerio; conditions: zebrafish embryos
[6] = Toxicity in zebrafish embryo assessed as survival at 1 uM preincubated for 1 hr measured after 120 hrs (reference value: 82.5 +/- 8.4%); set-up: species or system Danio rerio; conditions: zebrafish embryos
[7] = Toxicity in zebrafish embryo assessed as survival at 0.1 uM preincubated for 1 hr measured after 24 hrs (reference value: 86.2 +/- 8.5%); set-up: species or system Danio rerio; conditions: zebrafish embryos
[8] = Toxicity in zebrafish embryo assessed as survival at 0.1 uM preincubated for 1 hr measured after 48 hrs (reference value: 84.4 +/- 8.5%); set-up: species or system Danio rerio; conditions: zebrafish embryos
[9] = Toxicity in zebrafish embryo assessed as survival at 0.1 uM preincubated for 1 hr measured after 72 hrs (reference value: 82.5 +/- 8.4%); set-up: species or system Danio rerio; conditions: zebrafish embryos
[10] = Toxicity in zebrafish embryo assessed as survival at 0.1 uM preincubated for 1 hr measured after 96 hrs (reference value: 82.5 +/- 8.4%); set-up: species or system Danio rerio; conditions: zebrafish embryos
[11] = Toxicity in zebrafish embryo assessed as survival at 0.1 uM preincubated for 1 hr measured after 120 hrs (reference value: 82.5 +/- 8.4%); set-up: species or system Danio rerio; conditions: zebrafish embryos
[12] = Toxicity in zebrafish embryo assessed as survival at 0.01 uM preincubated for 1 hr measured after 24 hrs (reference value: 86.2 +/- 8.5%); set-up: species or system Danio rerio; conditions: zebrafish embryos
[13] = Toxicity in zebrafish embryo assessed as survival at 0.01 uM preincubated for 1 hr measured after 48 hrs (reference value: 84.4 +/- 8.5%); set-up: species or system Danio rerio; conditions: zebrafish embryos
[14] = Toxicity in zebrafish embryo assessed as survival at 0.01 uM preincubated for 1 hr measured after 72 hrs (reference value: 82.5 +/- 8.4%); set-up: species or system Danio rerio; conditions: zebrafish embryos
[15] = Toxicity in zebrafish embryo assessed as survival at 0.01 uM preincubated for 1 hr measured after 96 hrs (reference value: 82.5 +/- 8.4%); set-up: species or system Danio rerio; conditions: zebrafish embryos
[16] = Toxicity in zebrafish embryo assessed as survival at 0.01 uM preincubated for 1 hr measured after 120 hrs (reference value: 82.5 +/- 8.4%); set-up: species or system Danio rerio; conditions: zebrafish embryos
[17] = Toxicity in zebrafish embryo assessed as survival at 10 uM preincubated for 1 hr measured after 24 to 120 hrs (reference value: 82.5 to 86.2%); set-up: species or system Danio rerio; conditions: zebrafish embryos
Danio rerio [18] = species: Danio rerio; experiment: Toxicity in zebrafish embryo assessed as increase in bent tail at 0.1 uM preincubated for 1 hr measured after 24 to 120 hrs; conditions: in vivo
Summary of the method: (§2)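 Wild-type AB zebrafish embryos, 4 clutch replicates of 40 embryos each, held at 28 °C through 120 hpf. Exposed in Petri dishes to 10, 1, 0.1 or 0.01 μM compound in filtered fish water with 0.1% DMSO. Water-only and DMSO controls included. Mortality, hatching and gross malformations observed.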

Danio rerio [19] = experiment: Toxicity in zebrafish embryo assessed as increase in yolk sac edema at 0.1 uM preincubated for 1 hr measured after 24 to 120 hrs; conditions: in vivo; summary of the method: as §2
Danio rerio [20] = species: Danio rerio; experiment: Toxicity in zebrafish embryo assessed as hatching rate at 0.1 uM preincubated for 1 hr measured after 24 to 120 hrs; conditions: in vivo; summary of the method: as §2
CCRF-CEM = experiment: Induction of DNA damage in human CCRF-CEM cells assessed as gamma-H2AX foci formation at 0.1 to 1 uM after 2 hrs by confocal microscopy; format: functional, cell-based
PBMC = experiment: Induction of DNA damage in human PBMC assessed as gamma-H2AX foci formation at 0.1 to 1 uM after 2 hrs by confocal microscopy; format: cell-based
SN12C = experiment: Antiproliferative activity against human SN12C cells assessed as growth inhibition; format: functional; summary of the method: as §1
[21] = molecular target: T2, Tyrosyl-DNA phosphodiesterase 2 (Homo sapiens, UniProt O95551); experiment: Inhibition of recombinant human TDP2 using 3'-labeled alpha-[32P]-cordycepin as substrate after 15 mins
T2 sequence (O95551 whole entry): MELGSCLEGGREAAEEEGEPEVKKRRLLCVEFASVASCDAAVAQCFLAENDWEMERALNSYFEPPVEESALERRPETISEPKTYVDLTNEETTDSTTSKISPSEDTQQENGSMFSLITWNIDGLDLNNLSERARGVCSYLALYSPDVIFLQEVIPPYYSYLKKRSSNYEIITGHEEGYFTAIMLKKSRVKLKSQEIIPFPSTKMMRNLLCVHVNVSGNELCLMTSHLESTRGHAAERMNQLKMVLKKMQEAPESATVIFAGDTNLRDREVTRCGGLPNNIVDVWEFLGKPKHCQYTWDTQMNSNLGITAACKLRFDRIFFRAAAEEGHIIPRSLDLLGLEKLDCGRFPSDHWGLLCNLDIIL

SMILES: COc1cnc2c(c1)C(=O)c1c-2n(CCCn2ccnc2)c(=O)c2cc(Cl)ccc12
- GI50 (HOP-62): 20 nM
- GI50 (HCT-116): 14 nM
- GI50 (SF-539): 38 nM
- GI50 (UACC-62): 28 nM
- GI50 (OVCAR-3): 120 nM
- GI50 (DU-145): 43 nM
- GI50 (MCF7): < 10 nM
- Top1-mediated DNA cleavage activity (active/not active) [1]: Active
- survival at 24 h, 1 µM [2]: 10.6%
- survival at 48 h, 1 µM [3]: 1.2%
- survival at 72 h, 1 µM [4]: 1.2%
- survival at 96 h, 1 µM [5]: 1.2%
- survival at 120 h, 1 µM [6]: 1.2%
- survival at 24 h, 0.1 µM [7]: 55.6%
- survival at 48 h, 0.1 µM [8]: 54.4%
- survival at 72 h, 0.1 µM [9]: 51.9%
- survival at 96 h, 0.1 µM [10]: 50.6%
- survival at 120 h, 0.1 µM [11]: 50.6%
- survival at 24 h, 0.01 µM [12]: 67.5%
- survival at 48 h, 0.01 µM [13]: 65.6%
- survival at 72 h, 0.01 µM [14]: 63.1%
- survival at 96 h, 0.01 µM [15]: 61.8%
- survival at 120 h, 0.01 µM [16]: 61.9%
- survival at 10 µM [17]: 0%
- Activity (Danio rerio [18]): Non-Toxic
- Activity (Danio rerio [19]): Non-Toxic
- Activity (Danio rerio [20]): Non-Toxic

SMILES: COc1cc2c3c(n(CCCNCCO)c(=O)c2cc1OC)-c1cc2c(cc1C3=O)OCO2 [LMP-744]
- Activity (CCRF-CEM): Active
- Activity (PBMC): Non-Toxic

SMILES: CC[C@@]1(O)C(=O)OCc2c1cc1n(c2=O)Cc2cc3ccccc3nc2-1 [CAMPTOTHECIN]
- GI50 (MCF7): 13 nM
- Activity (CCRF-CEM): Active
- Activity (PBMC): Non-Toxic

SMILES: CCNCCCn1c2c(c3ccc(Cl)cc3c1=O)C(=O)c1cc(OC)cnc1-2
- GI50 (HOP-62): 122 nM
- GI50 (HCT-116): 203 nM
- GI50 (SF-539): 506 nM
- GI50 (UACC-62): 532 nM
- GI50 (OVCAR-3): 2130 nM
- GI50 (SN12C): 675 nM
- GI50 (DU-145): 208 nM
- GI50 (MCF7): < 10 nM
- Top1-mediated DNA cleavage activity (active/not active) [1]: Active
- IC50 [21]: > 111000 nM

SMILES: COc1cnc2c(c1)C(=O)c1c-2n(CCCN2CCC(O)CC2)c(=O)c2cc(Cl)ccc12
- GI50 (HOP-62): 94 nM
- GI50 (HCT-116): 98 nM
- GI50 (SF-539): 430 nM
- GI50 (UACC-62): 190 nM
- GI50 (OVCAR-3): 1420 nM
- GI50 (DU-145): 270 nM
- GI50 (MCF7): 42 nM
- Top1-mediated DNA cleavage activity (active/not active) [1]: Active
- Activity (CCRF-CEM): Active
- Activity (PBMC): Non-Toxic
